Results reported in ChEMBL document CHEMBL1141140, “Antifungal agents. 11. N-substituted derivatives of 1-[(aryl)(4-aryl-1H-pyrrol-3-yl)methyl]-1H-imidazole: synthesis, anti-Candida activity, and QSAR studies” (2005).
≈ marks a conversion by molar mass, not a printed value.

How the values were obtained:
Format in all cases: functional
Candida albicans [1] = experiment: In vitro minimal inhibitory concentration against Candida albicans with percentage of resistant strains %R = 0 (MIC > 64 ug/mL) at a range of 0.016-0.5 ug/mL
Candida albicans [2] = experiment: In vitro concentration causing 50% inhibition of Candida albicans with percentage of resistant strains %R = 0 (MIC > 64 ug/mL) at a range of 0.016-0.5 ug/mL
Candida albicans [3] = experiment: In vitro concentration causing 90% inhibition of Candida albicans with percentage of resistant strains %R = 0 (MIC > 64 ug/mL) at a range of 0.016-0.5 ug/mL
Candida albicans [4] = experiment: Ratio of the in vitro minimal inhibitory to that of bifonazole against Candida albicans (MIC(compound)/MIC(bifonazole))
Procedure, shortened: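 Broth microdilution per NCCLS M27-A2 against 12 Candida albicans strains (AIDS oropharyngeal, HIV vulvovaginitis isolates, ATCC 24433 and 20891, lab strains 3153 and CA2). Inoculum ~10^4 cells/mL in RPMI 1640, pH 7.0; DMSO stocks 6.4 mg/mL, twofold dilutions 0.016–64 μg/mL; read at 24 h, 28 °C, no visible growth. Mean MIC over strains converted to μmol/mL, divided by bifonazole MIC.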

Candida albicans [5] = experiment: In vitro minimal inhibitory concentration against Candida albicans with percentage of resistant strains %R = 50 (MIC > 64 ug/mL) at a range of 2-16 ug/mL
Candida albicans [6] = experiment: In vitro concentration causing 50% inhibition of Candida albicans with percentage of resistant strains %R = 50 (MIC > 64 ug/mL) at a range of 2-16 ug/mL
Candida albicans [7] = experiment: In vitro concentration causing 90% inhibition of Candida albicans with percentage of resistant strains %R = 50 (MIC > 64 ug/mL) at a range of 2-16 ug/mL
Candida albicans [8] = experiment: In vitro minimal inhibitory concentration against Candida albicans with percentage of resistant strains %R = 33.33 (MIC > 64 ug/mL) at a range of 0.125-2 ug/mL
Candida albicans [9] = experiment: In vitro concentration causing 50% inhibition of Candida albicans with percentage of resistant strains %R = 33.33 (MIC > 64 ug/mL) at a range of 0.125-2 ug/mL
Candida albicans [10] = experiment: In vitro concentration causing 90% inhibition of Candida albicans with percentage of resistant strains %R = 33.33 (MIC > 64 ug/mL) at a range of 0.125-2 ug/mL
Candida albicans [11] = experiment: In vitro minimal inhibitory concentration against Candida albicans with percentage of resistant strains %R = 16.6 (MIC > 64 ug/mL) at a range of 0.5-4 ug/mL
Candida albicans [12] = experiment: In vitro concentration causing 50% inhibition of Candida albicans with percentage of resistant strains %R = 16.6 (MIC > 64 ug/mL) at a range of 0.5-4 ug/mL
Candida albicans [13] = experiment: In vitro concentration causing 90% inhibition of Candida albicans with percentage of resistant strains %R = 16.6 (MIC > 64 ug/mL) at a range of 0.5-4 ug/mL
Candida albicans [14] = experiment: In vitro concentration causing 50% inhibition of Candida albicans with percentage of resistant strains %R = 41.6 (MIC > 64 ug/mL) at a range of 0.062-0.125 ug/mL
Candida albicans [15] = experiment: In vitro minimal inhibitory concentration against Candida albicans with percentage of resistant strains %R = 41.6 (MIC > 64 ug/mL) at a range of 0.062-0.125 ug/mL
Candida albicans [16] = experiment: In vitro concentration causing 90% inhibition of Candida albicans with percentage of resistant strains %R = 41.6 (MIC > 64 ug/mL) at a range of 0.062-0.125 ug/mL

SMILES | Ratio (Candida albicans [4]) | other results
Clc1ccc(-c2cn(CC3CC3)cc2C(c2ccccc2)n2ccnc2)cc1 (stereo not given) | 0.025 | MIC (Candida albicans [1]): 0.111 µg/mL (≈ 0.286 µM); MIC50 (Candida albicans [2]): 0.016 µg/mL (≈ 0.0412 µM); MIC90 (Candida albicans [3]): 0.125 µg/mL (≈ 0.322 µM)
Clc1ccc(-c2cn(-c3ccccc3)cc2C(c2ccccc2)n2ccnc2)cc1 (stereo not given) | 1.5 | MIC (Candida albicans [5]): 7 µg/mL (≈ 17.1 µM); MIC50 (Candida albicans [6]): 4 µg/mL (≈ 9.76 µM); MIC90 (Candida albicans [7]): 16 µg/mL (≈ 39 µM)
C=CCn1cc(-c2ccc(Cl)cc2)c(C(c2ccccc2)n2ccnc2)c1 (stereo not given) | 0.019 | MIC (Candida albicans [1]): 0.082 µg/mL (≈ 0.219 µM); MIC50 (Candida albicans [2]): 0.016 µg/mL (≈ 0.0428 µM); MIC90 (Candida albicans [3]): 0.25 µg/mL (≈ 0.669 µM)
CCn1cc(-c2ccc(Cl)c(Cl)c2)c(C(c2ccc(C)cc2)n2ccnc2)c1 (stereo not given) | 0.47 | MIC (Candida albicans [8]): 2.18 µg/mL (≈ 5.31 µM); MIC50 (Candida albicans [9]): 2 µg/mL (≈ 4.87 µM); MIC90 (Candida albicans [10]): 2 µg/mL (≈ 4.87 µM)
COC(=O)/C=C/n1cc(-c2ccc(Cl)cc2)c(C(c2ccccc2)n2ccnc2)c1 (stereo not given) | 0.34 | MIC (Candida albicans [11]): 1.62 µg/mL (≈ 3.88 µM); MIC50 (Candida albicans [12]): 2 µg/mL (≈ 4.79 µM); MIC90 (Candida albicans [13]): 4 µg/mL (≈ 9.57 µM)
C=Cn1cc(-c2ccc(Cl)cc2)c(C(c2ccccc2)n2ccnc2)c1 (stereo not given) | 0.031 | MIC (Candida albicans [1]): 0.125 µg/mL (≈ 0.347 µM); MIC50 (Candida albicans [2]): 0.032 µg/mL (≈ 0.0889 µM); MIC90 (Candida albicans [3]): 0.25 µg/mL (≈ 0.695 µM)
Fc1ccc(-n2ccc(C(c3ccc(Cl)cc3)n3ccnc3)c2)cc1 (stereo not given) | 2.7 | –
COc1ccc(C(Cc2ccc([N+](=O)[O-])cc2)n2ccnc2)cc1 (stereo not given) | 17 | –
Cc1ccc(C(c2ccn(-c3ccccc3)c2)n2ccnc2)cc1 (stereo not given) | 1.2 | –
COc1ccc(C(Cc2ccccc2F)n2ccnc2)cc1 (stereo not given) | 49 | –
c1ccc(C(c2ccn(-c3ccccc3)c2)n2ccnc2)cc1 (stereo not given) | 2.3 | –
COc1ccc(C(Cc2cccc(F)c2)n2ccnc2)cc1 (stereo not given) | 51 | –
Cn1cc(-c2ccccc2)c(C(c2ccc3ccccc3c2)n2ccnc2)c1 (stereo not given) | 63 | –
c1ccc(-c2c[nH]cc2C(c2cccc3ccccc23)n2ccnc2)cc1 (stereo not given) | 1.7 | –
COc1ccc(C(Cc2ccc(F)cc2)n2ccnc2)cc1 (stereo not given) | 23 | –
COc1ccc(C(Cc2cccc(Cl)c2)n2ccnc2)cc1 (stereo not given) | 44 | –
COc1ccc(C(Cc2cccc(-n3cccc3)c2)n2ccnc2)cc1 (stereo not given) | 45 | –
Cc1ccc(C(c2ccn(-c3ccc(F)cc3)c2)n2ccnc2)cc1 (stereo not given) | 3.1 | –
COc1ccc(C(Cc2ccccc2Cl)n2ccnc2)cc1 (stereo not given) | 63 | –
Cn1cc(-c2ccccc2)c(C(c2cccc3ccccc23)n2ccnc2)c1 (stereo not given) | 6 | –
COc1ccc(C(Cc2ccccc2[N+](=O)[O-])n2ccnc2)cc1 (stereo not given) | 97 | –
COc1ccc(C(Cc2ccccc2-n2cccc2)n2ccnc2)cc1 (stereo not given) | 7.8 | –
Fc1ccc(C(c2ccn(-c3ccc(F)cc3)c2)n2ccnc2)cc1 (stereo not given) | 1.4 | –
Cn1cc(-c2ccc(Cl)cc2)c(C(c2ccccc2)n2ccnc2)c1 (stereo not given) | 0.025 | MIC50 (Candida albicans [14]): 0.062 µg/mL (≈ 0.178 µM); MIC (Candida albicans [15]): 0.097 µg/mL (≈ 0.279 µM); MIC90 (Candida albicans [16]): 0.125 µg/mL (≈ 0.359 µM)
